Measured values: ChEMBL document CHEMBL4270555, “Synthesis and biological evaluation of magnolol derivatives as melatonergic receptor agonists with potential use in depression” (Eur J Med Chem, 2018)
pEC50: −log10 of the molar value. Active and inactive are the calls of the source. The rule behind the calls is not given here.

Assays:
[1] = biological target: Melatonin receptor type 1A (Homo sapiens, UniProt P48039); test: Agonist activity at human MT1 receptor expressed in HEK293 cells after 24 hrs by Fluo-8 dye-based calcium assay; assay type: functional, cell-based
How it was run: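 Fluo-8 calcium flux in HEK293 cells stably expressing human MT1 or MT2, grown in DMEM + 10% FBS at 37 °C, seeded 4×10^4/well and incubated 24 h. Compounds in DMSO/HBSS at several concentrations; fluorescence read at room temperature (ex 485, em 525 nm). Triplicate wells, three independent experiments; EC50 by nonlinear regression.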

[2] = system: Mus musculus; test: Toxicity in Kunming mouse assessed as effect in spontaneous locomotor activity by measuring total distance travelled at 10 to 40 mg/kg, po by open field test; assay type: organism-based; settings: in vivo
How it was run: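 Male Kunming mice, 18–20 g, group-housed at 22 ± 2 °C on 12 h light/dark, given oral doses of 10, 20 or 40 mg/kg before behavioural testing. Each animal placed in the centre of a black open-field box (24 × 24 × 40 cm) for 30 s adaptation, then explored freely for 6 min. Line crossings and distance recorded. Mean ± SEM, n = 10.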

[3] = system: Mus musculus; test: Increase in 5-hydroxyindole-3-acetic acid level in Kunming mouse frontal cortex at 40 mg/kg, po treated for 7 days by HPLC-ECD analysis; assay type: functional, organism-based
How it was run: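 Male Kunming mice (18–20 g) given vehicle or 40 mg/kg for 7 days, then killed by cervical dislocation. Frontal cortex, hippocampus, striatum, hypothalamus and thalamus dissected on ice, homogenized in ice-cold 0.2 M perchloric acid with 0.1 mM EDTA, centrifuged 15,000 rpm, 20 min, 4 °C. Supernatant analysed by HPLC-ECD at +0.50 V; phosphate/octanesulfonate mobile phase pH 3.0 with 12% methanol. Levels in ng/g, mean ± SEM.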

[4] = system: Mus musculus; test: Decrease in dopamine level in Kunming mouse thalamus at 40 mg/kg, po treated for 7 days by HPLC-ECD analysis; assay type: functional, organism-based
How it was run: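 Male Kunming mice received vehicle or 40 mg/kg for 7 days, then were killed by cervical dislocation and the brain regions dissected on ice. Tissue was homogenized in ice-cold 0.2 M perchloric acid with 0.1 mM EDTA and centrifuged at 15,000 rpm, 20 min, 4 °C. Supernatant was analyzed by HPLC-ECD (+0.50 V; phosphate/octanesulfonate mobile phase, pH 3.0). Results in ng/g, mean ± SEM.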

[5] = system: Rattus norvegicus; test: Toxicity in Sprague-Dawley rat assessed as irritation at 2000 mg/kg, po measured over 4 hrs; assay type: organism-based; settings: in vivo
How it was run: (§1)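 Acute oral toxicity run per OECD 425 in adult SD rats (180–220 g). Six animals per group: vehicle control (0.5% CMC-Na, oral), male rats and female rats each dosed orally at 2000 mg/kg. Animals were watched continuously for the first 4 h for behavior, breathing, cutaneous signs (irritation, ulceration, caustic injury, skin rashes), sensory nervous and gastrointestinal effects. Later checks were hourly for 24 h, then every 6 h for 48 h.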

[6] = system: Rattus norvegicus; test: Toxicity in Sprague-Dawley rat assessed as skin rashes at 2000 mg/kg, po measured over 4 hrs; assay type: organism-based; settings: in vivo; how it was run: as §1
[7] = Retention time of the compound by UPLC-IT-TOF-MS analysis; assay type: physicochemical
How it was run: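 Retention on C18 column (100 × 2.1 mm, 1.8 µm) at 30 °C; mobile phase A 0.05% formic acid in water, B 0.05% formic acid in acetonitrile, 0.2 mL/min, linear 5–100% B over 0–18.0 min; IT-TOF-MS detection in positive and negative modes.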

[8] = Drug metabolism in Sprague-Dawley rat feces assessed as 5'-(1-hydroxyallyl)-5-propyl-2'-((2S,3R,4S,5S,6R)-3,4,5-trihydroxy-6-(hydroxymethyl)tetrahydro-2H-pyran-2-yloxy)biphenyl-2-yl hydrogen sulfate formation at 100 mg/kg, po by UPLC-IT-TOF-MS analysis; assay type: ADME, organism-based; settings: in vivo
How it was run: (§2)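 Rats (n = 6) housed in metabolic cages received 100.0 mg/kg orally; controls received 0.5% CMC-Na. Plasma, urine and faeces were collected and analyzed by LC-IT-TOF-MS on a C18 column at 30 °C. Gradient 5–100% acetonitrile with 0.05% formic acid over 18 min at 0.2 mL/min; positive and negative ion MS/MS.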

[9] = Drug metabolism in Sprague-Dawley rat feces assessed as 5'-(1-hydroxyallyl)-5-(1-hydroxypropyl)-2'-((2S,3R,4S,5S,6R)-3,4,5-trihydroxy-6-(hydroxymethyl)tetrahydro-2H-pyran-2-yloxy)biphenyl-2-yl hydrogen sulfate formation at 100 mg/kg, po by UPLC-IT-TOF-MS analysis; assay type: ADME, organism-based; settings: in vivo; how it was run: as §2
[10] = Drug metabolism in Sprague-Dawley rat plasma assessed as (2S,3S,4S,5R,6S)-6-(5'-allyl-5-(1-hydroxyallyl)-2'-((2S,3R,4S,5S,6R)-3,4,5-trihydroxy-6-(hydroxymethyl)tetrahydro-2H-pyran-2-yloxy)biphenyl-2-yloxy)-3,4,5-trihydroxytetrahydro-2H-pyran-2-carboxylic acid formation at 100 mg/kg, po by UPLC-IT-TOF-MS analysis; assay type: ADME, organism-based; settings: in vivo; how it was run: as §2
[11] = Drug metabolism in Sprague-Dawley rat urine assessed as (2S,3S,4S,5R,6S)-6-(5-acryloyl-2'-hydroxy-5'-(1-hydroxyallyl)biphenyl-2-yloxy)-3,4,5-trihydroxytetrahydro-2H-pyran-2-carboxylic acid formation at 100 mg/kg, po by UPLC-IT-TOF-MS analysis; assay type: ADME, organism-based; settings: in vivo
How it was run: (§3)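 Male/unspecified SD rats (n = 6) housed individually in metabolic cages, dosed orally at 100.0 mg/kg; controls given 0.5% CMC-Na orally. Plasma, urine and faeces collected. LC-IT-TOF-MS on C18 column at 30 °C, formic acid (0.05%) water/acetonitrile gradient 5–100% B over 18 min, 0.2 mL/min; positive and negative ion modes with automatic MS/MS.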

[12] = Drug metabolism in Sprague-Dawley rat feces assessed as (2S,3S,4S,5R,6S)-6-(5-acryloyl-2'-hydroxy-5'-(1-hydroxyallyl)biphenyl-2-yloxy)-3,4,5-trihydroxytetrahydro-2H-pyran-2-carboxylic acid formation at 100 mg/kg, po by UPLC-IT-TOF-MS analysis; assay type: ADME, organism-based; settings: in vivo; how it was run: as §2
[13] = Drug metabolism in Sprague-Dawley rat feces assessed as 2S,3S,4S,5R,6S)-6-(5,5'-diallyl-2'-((2S,3R,4S,5S,6R)-3,4,5-trihydroxy-6-(hydroxymethyl)tetrahydro-2H-pyran-2-yloxy)biphenyl-2-yloxy)-3,4,5-trihydroxytetrahydro-2H-pyran-2-carboxylic acid formation at 100 mg/kg, po by UPLC-IT-TOF-MS analysis; assay type: ADME, organism-based; settings: in vivo; how it was run: as §2
[14] = Drug metabolism in Sprague-Dawley rat urine assessed as 1-(5'-allyl-2'-hydroxy-6-((2S,3R,4S,5S,6R)-3,4,5-trihydroxy-6-(hydroxymethyl)tetrahydro-2H-pyran-2-yloxy)biphenyl-3-yl)prop-2-en-1-one formation at 100 mg/kg, po by UPLC-IT-TOF-MS analysis; assay type: ADME, organism-based; settings: in vivo; how it was run: as §3
[15] = Drug metabolism in Sprague-Dawley rat urine assessed as 1-(2'-hydroxy-5'-(1-hydroxyallyl)-6-((2S,3R,4S,5S,6R)-3,4,5-trihydroxy-6-(hydroxymethyl)tetrahydro-2H-pyran-2-yloxy)biphenyl-3-yl)prop-2-en-1-one formation at 100 mg/kg, po by UPLC-IT-TOF-MS analysis; assay type: ADME, organism-based; settings: in vivo; how it was run: as §3
[16] = Drug metabolism in Sprague-Dawley rat plasma assessed as 5,5'-diallyl-2'-hydroxybiphenyl-2-yl hydrogen sulfate formation at 100 mg/kg, po by UPLC-IT-TOF-MS analysis; assay type: ADME, organism-based; settings: in vivo; how it was run: as §3
[17] = Drug metabolism in Sprague-Dawley rat urine assessed as 5,5'-diallylbiphenyl-2,2'-diol formation at 100 mg/kg, po by UPLC-IT-TOF-MS analysis; assay type: ADME, organism-based; settings: in vivo; how it was run: as §3

Sequence of Melatonin receptor type 1A (P48039 whole entry): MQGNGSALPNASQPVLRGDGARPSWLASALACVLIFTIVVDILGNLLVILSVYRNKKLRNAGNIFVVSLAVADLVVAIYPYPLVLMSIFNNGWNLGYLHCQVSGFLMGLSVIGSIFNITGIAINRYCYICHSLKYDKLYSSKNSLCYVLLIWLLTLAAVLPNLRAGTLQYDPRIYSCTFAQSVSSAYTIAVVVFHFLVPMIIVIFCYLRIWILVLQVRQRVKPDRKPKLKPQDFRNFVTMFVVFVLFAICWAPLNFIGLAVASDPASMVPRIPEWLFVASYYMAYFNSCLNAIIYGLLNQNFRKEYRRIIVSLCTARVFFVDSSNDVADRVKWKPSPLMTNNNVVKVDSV

Compound: C=CCc1ccc(O)c(-c2cc(CC=C)ccc2O[C@@H]2O[C@H](CO)[C@@H](O)[C@H](O)[C@H]2O)c1
- pEC50 [1]: 3.40
- Activity [2]: Non-Toxic
- Activity [3]: Active
- Activity [4]: Active
- Activity [5]: Non-Toxic
- Activity [6]: Non-Toxic
- Retention_time [7]: 11.23 min
- Drug metabolism [8]: Metabolite_Detected
- Drug metabolism [9]: Metabolite_Notdetected
- Drug metabolism [10]: Metabolite_Notdetected
- Drug metabolism [11]: Metabolite_Detected
- Drug metabolism [12]: Metabolite_Notdetected
- Drug metabolism [13]: Metabolite_Detected
- Drug metabolism [14]: Metabolite_Detected
- Drug metabolism [15]: Metabolite_Detected
- Drug metabolism [16]: Metabolite_Notdetected
- Drug metabolism [17]: Metabolite_Detected
